Screening results deposited in PubChem by several laboratories.
Pyk2 oligo antag = antagonists of Pyk2 self-association, primary screen, Q293 cells, FERM NanoBiT luminescence, HTS. z-score (the deposit names both 25 µM and 10 µM). AID 1347419, 2020. hit rate 0.83% among 99,000. active compounds read low. Protein-tyrosine kinase 2-beta (Homo sapiens), Q14289;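 active = Z-score of -3 or lower, scaled per plate to the spread of control and sample wells; inactive = z-score above -3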;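 note: negative z-score means lost luminescence so less FERM oligomerization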
Target sequence (Q14289 whole entry, looked up): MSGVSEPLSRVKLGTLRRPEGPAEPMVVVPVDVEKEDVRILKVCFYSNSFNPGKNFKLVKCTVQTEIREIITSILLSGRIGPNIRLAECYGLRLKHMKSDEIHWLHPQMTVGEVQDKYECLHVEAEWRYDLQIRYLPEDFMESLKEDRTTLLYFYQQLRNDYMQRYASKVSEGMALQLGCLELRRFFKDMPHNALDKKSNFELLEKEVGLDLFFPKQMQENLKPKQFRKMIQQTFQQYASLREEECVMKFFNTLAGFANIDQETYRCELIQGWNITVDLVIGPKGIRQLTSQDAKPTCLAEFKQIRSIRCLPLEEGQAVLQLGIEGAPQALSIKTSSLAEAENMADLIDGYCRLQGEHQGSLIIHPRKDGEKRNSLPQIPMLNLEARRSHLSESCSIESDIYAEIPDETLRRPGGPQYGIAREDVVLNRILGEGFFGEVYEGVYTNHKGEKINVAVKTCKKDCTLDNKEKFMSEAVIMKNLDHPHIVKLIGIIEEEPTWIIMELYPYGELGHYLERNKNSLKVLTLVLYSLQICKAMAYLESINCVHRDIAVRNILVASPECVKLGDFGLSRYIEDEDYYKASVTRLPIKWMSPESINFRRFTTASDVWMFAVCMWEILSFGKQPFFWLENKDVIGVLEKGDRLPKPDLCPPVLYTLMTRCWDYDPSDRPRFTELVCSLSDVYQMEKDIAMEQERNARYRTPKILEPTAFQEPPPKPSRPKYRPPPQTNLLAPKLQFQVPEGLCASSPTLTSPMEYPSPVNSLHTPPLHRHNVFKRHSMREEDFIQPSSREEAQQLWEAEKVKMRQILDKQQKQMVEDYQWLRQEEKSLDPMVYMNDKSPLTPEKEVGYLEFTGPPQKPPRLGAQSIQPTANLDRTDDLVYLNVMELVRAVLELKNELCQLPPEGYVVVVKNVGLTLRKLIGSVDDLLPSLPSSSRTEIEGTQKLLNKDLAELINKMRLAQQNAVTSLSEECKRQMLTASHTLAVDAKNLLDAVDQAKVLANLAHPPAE
HUVEC inhibit = inhibitors of HUVEC proliferation, primary screen, cell-based, 384-well; CellTiter-Glo luminescence, 72 h; active compounds read low; viability, % at 10 µM (by protocol); hit rate 1.1% among 86,000; AID 648, 2007;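 active = viability at or below 30%; inactive = viability above 30%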;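 note: 100% = median luminescence of DMSO-only cell control wells on each plate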
H69AR growth 86K = proliferation blockers of H69AR lung cancer cells, primary screen, cell-based, human, 86K library | H69AR lung tumor viability, ATP luminescence, 72 h; active compounds read low | viability, % at 10 µM | hit rate 6% among 85,000;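 active = viability at or below 40%; inactive = viability above 40%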;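 note: multidrug resistant small cell line overexpressing MRP-1 efflux transporter; 100% = mean luminescence of untreated control wells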
HCT116 bCat-KO = primary screen for growth suppressors in beta-catenin knockout HCT116 cells (colon tumor, human) | hit rate 1.5% among 140,000 | viability, % at 10 µM | HCT116 beta-catenin knockout viability, CellTiter-Glo, 60 h; active compounds read low | AID 818, 2007;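 active = viability at or under a set limit, the compound median less 4 SD, cut at about 6% in these data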;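 note: 0% = Hyamine 1622 control at 20 µM and 100% = untreated cell control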
PTEN del growth = growth suppression of PTEN-null HCT116, primary screen, cell-based, CellTiter-Glo. viability, % at 10 µM. hit rate 1.2% among 140,000. HCT116 PTEN-null viability, 60 h; active compounds read low;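 active = viability at or below a set limit, 4 SD under the median of all tested compounds, cut at about 3.7% in these data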;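 note: PTEN knockout HCT116 line with beta catenin targeted HCT116 as companion control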
Lung fibro prol = antiproliferative effect on LL 47 fibroblasts – human, LL 47 cells, CellTiter-Glo luminescence, primary screen; LL 47 human lung fibroblast viability, ATP luminescence; active compounds read low; viability, % at 10 µM; hit rate 1.1% among 85,000;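 active = viability at or below 50% in the single dose screen; inactive = viability above 50%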;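 note: compound exposure lasted 72 h before the ATP readout; 100% = median luminescence of untreated cell-only wells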
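Test system: LL 47 human lung fibroblasts; Quantity: 1,150 cells/well; Buffer or medium: IMEM plus 15% FBS; Dosing: tenfold compound dosing solution, DMSO at 0.1%; Timing: overnight cell rest, 72 h compound treatment at 37 °C; Detection: ATP-based CellTiter-Glo luminescent readout; Read-out basis: viability percentage against median untreated-cell control; Controls: cell-only wells, no compound.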
* = called active by the depositor; · = no result shown. This is one part of a sample in which hits are shown more often than they occur.

SMILES	Pyk2 oligo antag	HUVEC inhibit	H69AR growth 86K	HCT116 bCat-KO	PTEN del growth	Lung fibro prol
O=c1[nH]c(-c2ccco2)nc2sc3c(c12)CCCC3	·	·	·	90.1	88.7	·
CCCCNC(=O)c1onc(CSc2cccc(C)c2)c1C(=O)O	·	·	·	89.3	86.1	·
CCOC(=O)N1CCC(NC(=O)c2cc(C(=O)NCC(OC)OC)ccc2CO)CC1	0.82	97.1	104.3	98.4	97.9	105.7
Cc1cccc(NC(=O)CSc2nnc([C@@H]3CCCN3C(=O)OC(C)(C)C)o2)c1C	0.62	76.3	1.4*	97.2	99.1	90.9
CCN(CC)c1ccc2c(c1)oc(=O)c1c(Cl)cc(=O)oc12	0.7	38.2	1.9*	3.0*	2.0*	11.0*
Cc1ccc(NC(C#N)c2ccccc2OCc2ccccc2)cc1 (stereo unspecified)	-0.26	·	·	32.7	41.0	·
Oc1ccccc1/C=N/n1cnn(Cc2ccccc2Cl)c1=S	·	·	·	97.4	94.3	·
Cc1ccc(NC2=C(Cl)C(=O)OC2OC(=O)c2ccco2)cc1 (stereo unspecified)	-1.44	65.4	33.2*	85.9	90.8	92.1
CCN(CC)S(=O)(=O)c1ccc2c(c1)nc(CCC(=O)Nc1ccc3c(c1)OCO3)n2CC	·	·	·	88.7	83.0	·
O=C(Nc1ccc(-c2nc3ccccc3o2)cc1)c1cc(-n2cnnc2)ccc1Cl	-1.85	72.2	74.3	40.5	40.8	109.0
O=C(Nc1nnc(-c2ccccc2Cl)o1)c1ccc(S(=O)(=O)N2CCCCCC2)cc1	·	3.0*	31.1*	18.3	13.2	60.0
COc1ccc(NS(=O)(=O)c2cc([N+](=O)[O-])ccc2N/N=C\c2c(C)[nH]c3ccccc23)cc1	-2.75	·	·	13.9	3.8*	·
CCCCN(C)CCC(=O)Nc1ccc(F)c(F)c1	·	·	·	87.0	85.2	·
COc1cc(Nc2ccccc2Cl)c([N+](=O)[O-])nc1[N+](=O)[O-]	-0.57	70.8	16.6*	53.5	48.3	86.0
CCOC(=O)c1sc(NC(=O)c2ccco2)c(C#N)c1C	·	·	·	89.0	94.4	·
CCCCC(CC)CNC(=O)C1CC=CCC1C(=O)O (stereo unspecified)	·	·	·	97.2	98.4	·
Cc1cc(C)n(-c2nnc(C)n2/N=C/c2ccccc2OCc2ccccc2Cl)n1	-0.99	60.8	16.1*	26.5	33.0	77.3
COc1cc2c(O)c3c(c(-c4ccc5c(c4)OCO5)c2cc1OC)C(=O)OC3	-2.83	2.6*	3.6*	2.5*	2.6*	11.4*
O=C(c1cccc(F)c1)N1CCCN(C(=O)c2cccc(F)c2)CC1	·	·	·	94.1	98.5	·
COc1ccc(CC(=O)Nc2ccc(-c3noc(-c4ccccc4OC)n3)cc2)cc1	-0.55	26.0*	16.9*	94.8	90.5	66.0
CCOC(=O)c1cc2c(=O)n3cccc(C)c3nc2n(Cc2ccco2)c1=NC(=O)c1ccccc1	-1.28	78.9	24.7*	35.4	57.1	95.5
CC(=O)NC(c1cccs1)c1cc([N+](=O)[O-])c2cccnc2c1O (stereo unspecified)	·	·	·	5.6*	3.8*	·
COc1ccc(C2c3c(ncn(Cc4ccco4)c3=N)Oc3ccc4ccccc4c32)cc1 (stereo unspecified)	·	·	·	2.2*	1.6*	·
O=C(c1ccccc1)c1nn(-c2ccc(Cl)cc2)cc1C(=O)c1cc2ccccc2oc1=O	-0.43	·	·	31.3	22.2	·
CCNc1ccc(Br)cc(C(=O)/C=C/c2ccc(Cl)cc2Cl)c1=O	0.13	21.1*	0.4*	2.5*	2.2*	92.4
CCOc1ccc(S(=O)(=O)N/N=C2/CC(c3ccccc3)Oc3ccccc32)cc1 (stereo unspecified)	-0.33	·	·	88.8	90.0	·
CCCC1=C(C(=O)OCC)C(c2cc(Cl)cc(OC)c2OCC(=O)OCC)NC(=O)N1 (stereo unspecified)	-3.11*	91.3	77.4	90.2	94.5	91.4
Cc1ccc(C)c(NC(=O)CSc2nc3ccc(N4C(=O)c5ccccc5C4=O)cc3s2)c1	·	·	·	97.5	82.8	·
COC(=O)c1ccc2c(c1)C(C)(C)C(/C=C/c1ccccc1O)=[N+]2C	-0.23	·	·	2.4*	1.8*	·
O=C1CCC([N+](=O)[O-])C(c2ccc(Cl)cc2)N1 (stereo unspecified)	3.33	88.1	93.6	89.7	88.4	92.6
